High-throughput results: PubChem, several laboratories
The entries come from a sample that favours hits as a whole.
PTEN del growth = suppresses growth of cells with PTEN deletion; 140,000 compounds, 1.2% hits; HCT116 PTEN-null viability, CellTiter-Glo, 60 h; active compounds read low; AID 827; viability, % at 10 µM;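 active = viability at or below a set limit, 4 SD under the median of all tested compounds, cut at about 3.7% in these data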;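 note: PTEN knockout HCT116 line with beta catenin targeted HCT116 as companion control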
HUVEC prolif 384 = human endothelial cell proliferation inhibition | HUVEC proliferation, CellTiter-Glo luminescence, 72 h; active compounds read low | AID 648 | viability, % at 10 µM (by protocol) | 86,000 compounds, 1.1% hits;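 active = viability at or below 30%; inactive = viability above 30%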;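 note: 100% = median luminescence of DMSO-only cell control wells on each plate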
Fibroblast inh = blocks proliferation of human lung fibroblasts. LL 47 human lung fibroblast viability, ATP luminescence; active compounds read low. viability, % at 10 µM. 85,000 compounds, 1.1% hits. AID 719;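 active = viability at or below 50% in the single dose screen; inactive = viability above 50%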;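 note: compound exposure lasted 72 h before the ATP readout; 100% = median luminescence of untreated cell-only wells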
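Test system: LL 47 human lung fibroblasts / Quantity: 1,150 cells in each well / Medium: IMEM growth medium with 15% fetal bovine serum / Incubation: 72 h compound exposure at 37 °C after overnight plating / Detection: CellTiter-Glo luminescence measuring cellular ATP / Read-out: % viability versus median cells-only luminescence / Benchmarks: cell-only wells, no compound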
H69AR inhibit = blocks growth of human H69AR lung tumor cells. H69AR lung tumor viability, ATP luminescence, 72 h; active compounds read low. viability, % at 10 µM. 85,000 compounds, 6% hits. AID 598;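 active = viability at or below 40%; inactive = viability above 40%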;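 note: multidrug resistant small cell line overexpressing MRP-1 efflux transporter; 100% = mean luminescence of untreated control wells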
Pyk2 oligo antag = antagonists of human Pyk2 oligomerization; 99,000 compounds, 0.83% hits; z-score (the deposit names both 25 µM and 10 µM); Q14289; Q293 cells, Pyk2 FERM NanoBiT luminescence; active compounds read low;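 active = Z-score of -3 or lower, scaled per plate to the spread of control and sample wells; inactive = z-score above -3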;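 note: negative z-score means lost luminescence so less FERM oligomerization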
Target sequence (Q14289 whole entry, looked up): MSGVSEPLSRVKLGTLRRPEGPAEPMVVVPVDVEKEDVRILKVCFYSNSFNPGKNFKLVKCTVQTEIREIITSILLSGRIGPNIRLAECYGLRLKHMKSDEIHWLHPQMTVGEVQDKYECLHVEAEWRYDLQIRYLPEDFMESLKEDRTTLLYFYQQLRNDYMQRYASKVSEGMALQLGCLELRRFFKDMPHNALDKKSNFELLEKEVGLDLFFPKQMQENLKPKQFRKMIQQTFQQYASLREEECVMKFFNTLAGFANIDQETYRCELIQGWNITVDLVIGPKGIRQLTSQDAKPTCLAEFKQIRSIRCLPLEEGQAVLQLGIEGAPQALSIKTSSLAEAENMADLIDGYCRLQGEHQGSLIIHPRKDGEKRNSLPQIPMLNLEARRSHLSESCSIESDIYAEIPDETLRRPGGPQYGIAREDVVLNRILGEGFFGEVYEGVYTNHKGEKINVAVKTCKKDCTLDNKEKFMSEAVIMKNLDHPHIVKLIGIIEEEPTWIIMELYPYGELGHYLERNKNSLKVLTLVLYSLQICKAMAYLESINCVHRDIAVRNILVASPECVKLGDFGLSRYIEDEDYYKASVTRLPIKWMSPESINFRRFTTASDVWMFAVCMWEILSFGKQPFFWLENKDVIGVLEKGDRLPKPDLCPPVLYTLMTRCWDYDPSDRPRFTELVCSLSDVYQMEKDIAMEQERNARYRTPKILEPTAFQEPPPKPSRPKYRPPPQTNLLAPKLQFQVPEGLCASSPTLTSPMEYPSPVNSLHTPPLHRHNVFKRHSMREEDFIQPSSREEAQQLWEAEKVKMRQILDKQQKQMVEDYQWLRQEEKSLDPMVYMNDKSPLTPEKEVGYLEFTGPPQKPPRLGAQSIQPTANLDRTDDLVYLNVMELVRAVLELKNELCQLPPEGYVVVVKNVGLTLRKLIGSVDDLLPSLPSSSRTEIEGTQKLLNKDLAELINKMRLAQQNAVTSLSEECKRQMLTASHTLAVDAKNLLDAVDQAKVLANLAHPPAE
bCat KO growth = beta-catenin-lacking colon tumor cell growth suppression | HCT116 beta-catenin knockout viability, CellTiter-Glo, 60 h; active compounds read low | viability, % at 10 µM | 140,000 compounds, 1.5% hits | AID 818;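 active = viability at or under a set limit, the compound median less 4 SD, cut at about 6% in these data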;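 note: 0% = Hyamine 1622 control at 20 µM and 100% = untreated cell control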
* = called active by the depositor.

Results for Cc1ccc(-c2nnn(CC(=O)N(CC(=O)NC3CCCC3)c3ccc(F)c(Cl)c3)n2)o1 ?
PTEN del growth: 63; HUVEC prolif 384: 52; Fibroblast inh: 83; H69AR inhibit: 7.8*; Pyk2 oligo antag: -0.71; bCat KO growth: 73

What do the screens show for `COc1ccc(N=c2oc3c(OC)cccc3cc2C(=O)NCc2ccco2)c(OC)c1`?
PTEN del growth: 4; HUVEC prolif 384: 63; Fibroblast inh: 77; H69AR inhibit: 100; Pyk2 oligo antag: -0.69; bCat KO growth: 1.8*

What do the screens show for `CN1CCN(c2ccc(Cl)cc2NC(=O)c2ccc(S(=O)(=O)N3CCCCCC3)cc2)CC1`?
PTEN del growth: 79; HUVEC prolif 384: 35; Fibroblast inh: 89; H69AR inhibit: 2.5*; Pyk2 oligo antag: -0.54; bCat KO growth: 77

Results for CC[n+]1c(/C=C/c2ccc(N(C)C)cc2)ccc2ccccc21 ?
PTEN del growth: 2.1*; bCat KO growth: 3.4*

Results for CC(C)COc1ccc2[nH]c3c(c2c1)CCCC3=O ?
PTEN del growth: 82; HUVEC prolif 384: 20*; Fibroblast inh: 92; H69AR inhibit: 93; Pyk2 oligo antag: -0.95; bCat KO growth: 83

How did CN1CCN(c2ccccc2NC(=O)c2ccc(OCc3ccccc3)cc2)CC1 do in these assays?
PTEN del growth: 6; HUVEC prolif 384: 17*; Fibroblast inh: 95; Pyk2 oligo antag: 0.2; bCat KO growth: 3.4*

What do the screens show for `CCOc1ccc(C(=O)c2ccc(OCC)c(N)c2)cc1N`?
PTEN del growth: 22; HUVEC prolif 384: 55; Fibroblast inh: 90; H69AR inhibit: 13*; Pyk2 oligo antag: -0.55; bCat KO growth: 14

What do the screens show for `COc1cc(C(=O)Nc2cccc(-c3nc4ccccc4o3)c2C)cc(OC)c1OC`?
PTEN del growth: 105; HUVEC prolif 384: 66; Fibroblast inh: 79; H69AR inhibit: 76; Pyk2 oligo antag: -1.1; bCat KO growth: 90

Results for Cc1ccc(S(=O)(=O)N/N=C/c2c(C)nn(-c3ccccc3)c2C)cc1 ?
PTEN del growth: 94; Pyk2 oligo antag: -0.98; bCat KO growth: 98

What do the screens show for `C=CCn1c(SCC(=O)NC(=O)NCc2ccco2)nc2sc(C)c(C)c2c1=O`?
PTEN del growth: 104; HUVEC prolif 384: 57; Fibroblast inh: 52; H69AR inhibit: 11*; Pyk2 oligo antag: -1; bCat KO growth: 104

Results for CCOC(=O)C1=C(C)NC2=C(C1c1ccc([N+](=O)[O-])cc1)S(=O)(=O)c1ccccc12 (stereo unspecified) ?
PTEN del growth: 25; Pyk2 oligo antag: -3*; bCat KO growth: 36

Results for Cc1ccc(C(=O)NC(C)c2ccccc2)o1 (stereo unspecified) ?
PTEN del growth: 91; HUVEC prolif 384: 84; Fibroblast inh: 92; H69AR inhibit: 105; Pyk2 oligo antag: 1.3; bCat KO growth: 93

What do the screens show for `CCNc1ccc(C(=O)OCC)cc1NC(=O)c1cccc(S(=O)(=O)N(C)c2ccccc2)c1`?
PTEN del growth: 67; bCat KO growth: 72

How did O=C1CCCCCN1CP(=O)(O)CCc1ccccc1 do in these assays?
PTEN del growth: 97; HUVEC prolif 384: 85; Fibroblast inh: 98; H69AR inhibit: 96; Pyk2 oligo antag: 0.31; bCat KO growth: 86

What do the screens show for `CCN(CC)C(=O)Cn1nc(-c2ccccc2O)nc1SCC(=O)Nc1ccc(OC)cc1`?
PTEN del growth: 75; HUVEC prolif 384: 78; Fibroblast inh: 93; H69AR inhibit: 35*; Pyk2 oligo antag: -0.6; bCat KO growth: 84

What do the screens show for `CC(C)(C)S(=O)(=O)c1cnc2c(-c3ccc(Cl)cc3)cnn2c1N`?
PTEN del growth: 1.7*; Pyk2 oligo antag: 0.21; bCat KO growth: 2.6*

How did Cc1cccc(OCCNC(=O)c2cccc(Oc3ccc(C(F)(F)F)cc3[N+](=O)[O-])c2)c1 do in these assays?
PTEN del growth: 71; bCat KO growth: 72

Results for Cc1nc2c(ccc3nc(NC(=O)Cc4ccccc4)sc32)s1 ?
PTEN del growth: 54; bCat KO growth: 60

What do the screens show for `OC1CCCN(Cc2ccc3ccc4cccc5ccc2c3c45)C1` (stereo unspecified)?
PTEN del growth: 2.2*; HUVEC prolif 384: 2.4*; Fibroblast inh: 49*; H69AR inhibit: 45; Pyk2 oligo antag: 0.13; bCat KO growth: 1.3*

What do the screens show for `CN1CCN(Cc2c(O)ccc3occ(C(=O)c4ccccc4)c23)CC1`?
PTEN del growth: 69; HUVEC prolif 384: 87; Fibroblast inh: 97; H69AR inhibit: 95; Pyk2 oligo antag: 4; bCat KO growth: 59

Results for Oc1ccc(F)cc1-c1cc(-c2ccc3c(c2)OCCO3)n[nH]1 ?
PTEN del growth: 44; HUVEC prolif 384: 66; Fibroblast inh: 77; H69AR inhibit: 37*; Pyk2 oligo antag: -0.03; bCat KO growth: 18

How did COc1ccc(NC(=O)Cn2cc(C(=O)c3ccco3)c3ccccc32)cc1 do in these assays?
PTEN del growth: 102; HUVEC prolif 384: 103; Fibroblast inh: 94; H69AR inhibit: 96; Pyk2 oligo antag: -3*; bCat KO growth: 104

How did CC(C)n1cc(/C=C2\NC(=O)N(c3cccc(Cl)c3)C2=O)c2ccccc21 do in these assays?
PTEN del growth: 26; HUVEC prolif 384: 65; Fibroblast inh: 89; H69AR inhibit: 15*; Pyk2 oligo antag: -0.06; bCat KO growth: 30

What do the screens show for `CCCC(C)NC(=O)COc1ccc(S(=O)(=O)c2ccc(OCC(=O)NC(C)CCC)cc2)cc1` (stereo unspecified)?
PTEN del growth: 84; bCat KO growth: 95

How did Cc1cccc(NC(=O)CCSc2nncn2C)c1 do in these assays?
PTEN del growth: 101; HUVEC prolif 384: 107; Fibroblast inh: 96; H69AR inhibit: 95; Pyk2 oligo antag: 1.6; bCat KO growth: 103

What do the screens show for `CCOC(=O)C(C(=O)OCC)C(C(=O)OCC)N1CCOCC1` (stereo unspecified)?
PTEN del growth: 1.7*; HUVEC prolif 384: 2.9*; Fibroblast inh: 1.9*; H69AR inhibit: 0.7*; Pyk2 oligo antag: 2.4; bCat KO growth: 1.2*

What do the screens show for `CCOC(=O)c1nnn(CC(=O)N2N=C(c3ccc(Cl)cc3)CC2c2ccccc2)c1C(=O)OCC` (stereo unspecified)?
PTEN del growth: 72; HUVEC prolif 384: 75; Fibroblast inh: 68; H69AR inhibit: 19*; Pyk2 oligo antag: -0.79; bCat KO growth: 67

How did CC/C(=C\C1CCCCC1)C(NP(=O)(c1ccccc1)c1ccccc1)c1ccccc1 (stereo unspecified) do in these assays?
PTEN del growth: 4; bCat KO growth: 5.6*

How did Cc1cccc(C)c1NC(=O)CSCC(=O)O do in these assays?
PTEN del growth: 100; HUVEC prolif 384: 106; Fibroblast inh: 97; H69AR inhibit: 104; Pyk2 oligo antag: -0.44; bCat KO growth: 91

Results for O=C(Nc1ncc(Cc2ccccc2)s1)c1cccs1 ?
PTEN del growth: 68; HUVEC prolif 384: 71; Fibroblast inh: 81; H69AR inhibit: 69; Pyk2 oligo antag: -2.2; bCat KO growth: 82

Results for O=C(Nc1cccc(-c2cn3ccccc3n2)c1)c1cccs1 ?
PTEN del growth: 86; bCat KO growth: 97
